Compound activity as filed in PubChem BioAssay.
697 NFkB inh – lowers PMA/ionomycin-induced NF-kB signal in 697 B cells. 697 B-cell NF-kB luciferase reporter, 16 h. inhibition, % at 4 µM. hit rate 0.33% among 330,000. AID 435022; in the data active = inhibition above about 35%
CHOP UPR activ – activators of apoptotic arm of unfolded protein response (CHOP) | CHO-CHOP luciferase reporter, UPR activation, luminescence; percent of tunicamycin response over DMSO baseline | activation, % at 10 µM | hit rate 0.34% among 330,000 | AID 449763;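 active = at 10 µM dose, activation of 40% or more, normalized to positive control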;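 note: 100% = tunicamycin at 10 µg/mL and 0% = DMSO alone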
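Test system: CHO-CHOP cells, stable luciferase reporter of PERK-eIF2a-CHOP signalling | Quantity: 500 CHO-CHOP cells per well | Buffer or medium: F12 plus 10% serum | Compound dosing: 10 µM single point, 0.5% DMSO | Schedule: 6 h compound treatment, 37 °C | Signal: Luciferase luminescence | Control set: Tunicamycin high control, DMSO low control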
UPR XBP1 act – adaptive UPR (XBP1) activation. CHO-XBP1 luciferase reporter, IRE1-XBP1 UPR activation, luminescence; percent of tunicamycin response, DMSO as zero. activation, % at 20 µM. hit rate 0.33% among 330,000. AID 463104;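 active = versus positive control, 20 µM dose yields 30% or more activation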;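 note: 100% = tunicamycin at 10 µg/mL and 0% = DMSO only wells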
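Material: CHO cell line with stable XBP1 luciferase reporter; buffer or medium: F12 medium containing 10% fetal bovine serum; compound: single point, 20 µM final compound, 1% DMSO; incubation: 6 h treatment, 37 °C; measured by: glow luminescence from Steady-Glo reagent; evaluation: activation, % of tunicamycin; control set: tunicamycin high, DMSO low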
Jurkat NFkB inh – lowers PMA/ionomycin-induced NF-kB signal in Jurkat cells; PMA/ionomycin-induced NF-kB luciferase reporter, luminescence; hit rate 0.53% among 330,000; inhibition, % at 4 µM; in the data active = inhibition above about 50%
CHOP inhibitor – inhibitors of CHOP induction in ER stress response. CHO-K1 CHOP-promoter luciferase, tunicamycin-induced, 15-18 h. inhibition, % at 10 µM. hit rate 3.8% among 220,000;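 active = compounds that reduced the stress-induced luciferase reporter signal by more than about 70% of percent inhibition, limit read from the data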;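 note: 0% = tunicamycin plus vehicle and 100% = wells without tunicamycin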
Jurkat NFkB conf – inhibitors of the PMA/ionomycin-induced NF-kB reporter in Jurkat cells, retest; shares compounds with Jurkat NFkB inh; Jurkat NF-kB luciferase, 16 h; inhibition, % at 4 µM; hit rate 27% among 2,700;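 active = inhibition reaching about 45% at 4 µM in either replicate, limit read from the data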;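 note: plate controls were PMA/ionomycin stimulated DMSO wells for no effect and unstimulated DMSO wells for full effect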
697 NFkB conf – inhibitors of the PMA/ionomycin-induced NF-kB reporter in 697 B cells, retest; hit rate 35% among 2,000; AID 449746; shares compounds with 697 NFkB inh; 697 B-cell NF-kB luciferase, 16 h; inhibition, % at 4 µM; in the data active = inhibition mostly above about 28%, no sharp cut-off; inactive = mostly below about 22%
CHOP UPR conf – confirmation of apoptotic unfolded protein response (CHOP) activators; shares compounds with CHOP UPR activ; CHO-CHOP cells, CHOP-luciferase reporter luminescence; percent of tunicamycin response, DMSO as zero; activation, % at 10 µM; hit rate 64% among 1,000; in the data active = activation above about 33%;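 note: 0% = DMSO wells and 100% = tunicamycin 10 µg/mL wells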
UPR XBP1 confirm – confirmation of adaptive unfolded protein response (XBP1) activators; activation, % at 20 µM; shares compounds with UPR XBP1 act; AID 485299; hit rate 63% among 1,000; CHO-XBP1 IRE1-XBP1 luciferase reporter, luminescence;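 active = reporter signal at least 30% of the positive control's activation in two or more of four replicate wells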;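 note: plate controls were DMSO negative control for no effect and tunicamycin 10 µg/mL positive control for full effect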
Numbers without * were called inactive. The full list was thinned out, with hits kept by preference.

Screening CC(=O)Nc1ccc2nc(NC(=O)c3ccc([N+](=O)[O-])o3)sc2c1 returned 697 NFkB inh -15, CHOP UPR activ 61*, UPR XBP1 act 1, Jurkat NFkB inh -22 and CHOP UPR conf 25.
For CCN(CC)c1ccc(C(=O)Nc2cccc(F)c2)cc1 the results were 697 NFkB inh -293, CHOP UPR activ 6, UPR XBP1 act -4, Jurkat NFkB inh -221, CHOP inhibitor -11, Jurkat NFkB conf -144 and 697 NFkB conf -294.
For O=C(Nc1cccc(NC(=O)c2ccccc2)n1)c1ccccc1 the results were 697 NFkB inh -34, CHOP UPR activ 6, UPR XBP1 act -3 and Jurkat NFkB inh -11.
CC1C=CCC2C(=O)N(c3cccc(C(=O)NCc4ccccc4)c3)C(=O)C12 (configuration not stated) was read as 697 NFkB inh -11, CHOP UPR activ 0, UPR XBP1 act 5 and Jurkat NFkB inh -4.
Screening CCn1c(C)cc(C(=O)COC(=O)c2ccccc2[N+](=O)[O-])c1C returned 697 NFkB inh 41*, CHOP UPR activ -10, UPR XBP1 act -9, Jurkat NFkB inh 59*, Jurkat NFkB conf 94* and 697 NFkB conf 47*.
Screening CN(C)C(=O)c1nc2ccccc2s1 returned 697 NFkB inh -23, CHOP UPR activ 1, UPR XBP1 act 3, Jurkat NFkB inh -20 and CHOP inhibitor -17.
COc1ccc(-c2coc3cc4oc(=O)cc(-c5ccccc5)c4cc23)cc1F was read as 697 NFkB inh -10, CHOP UPR activ 1, UPR XBP1 act 41*, Jurkat NFkB inh 67*, CHOP inhibitor -15, Jurkat NFkB conf 29 and UPR XBP1 confirm 125*.
For CC(C)CCC(CC(C)O)c1n[nH]c(=S)n1-c1ccccc1 (configuration not stated) the results were 697 NFkB inh 9, CHOP UPR activ 0, UPR XBP1 act -3, Jurkat NFkB inh 1 and CHOP inhibitor 3.
`O=C(Nc1ccc(-c2nc3cccnc3s2)cc1)c1ccco1` gave 697 NFkB inh -194, CHOP UPR activ 0, UPR XBP1 act -3, Jurkat NFkB inh -186, CHOP inhibitor 16 and Jurkat NFkB conf -64.
For Cc1ccc(-c2cc(-c3ccc(C)cc3O)[nH]n2)cc1 the results were 697 NFkB inh -261, CHOP UPR activ 5, UPR XBP1 act 2, Jurkat NFkB inh -200, Jurkat NFkB conf -107 and 697 NFkB conf -272.
For COc1cc(C(=O)NCc2nnc(SCC(=O)NC3CCCCC3)o2)cc(OC)c1OC the results were 697 NFkB inh -2, CHOP UPR activ -1, UPR XBP1 act -6 and Jurkat NFkB inh 13.
For NC(=O)CCN1CCN(C(=O)c2ccc3nc(Cc4cccc(Cl)c4)oc3c2)CC1 the results were 697 NFkB inh -1, CHOP UPR activ -2, UPR XBP1 act -2 and Jurkat NFkB inh -16.
`Cc1cc(C(=O)Nc2ccc3c(c2)OCO3)cs1` gave 697 NFkB inh -73, CHOP UPR activ 3, UPR XBP1 act -2, Jurkat NFkB inh -116 and CHOP inhibitor -61.
`Cc1nnc2ccc(-c3cccc(NS(=O)(=O)c4ccccc4Cl)c3)nn12` gave 697 NFkB inh 32, CHOP UPR activ -2, UPR XBP1 act 7 and Jurkat NFkB inh 2.
`CCN(CC(=O)NC(=O)NCc1ccccc1)Cc1ccccc1` gave 697 NFkB inh -8, CHOP UPR activ 1, UPR XBP1 act 4 and Jurkat NFkB inh 5.
Screening COc1cc(CSc2nnnn2-c2ccc(C)cc2)cc(OC)c1OC returned 697 NFkB inh 44*, CHOP UPR activ 4, UPR XBP1 act -1, Jurkat NFkB inh 59*, Jurkat NFkB conf 60* and 697 NFkB conf 47*.
For CN(C)CCCn1cnc2c(c1=N)C(c1ccccc1)c1ccc3ccccc3c1O2 (configuration not stated) the results were 697 NFkB inh 2, CHOP UPR activ 19, UPR XBP1 act 32*, Jurkat NFkB inh 87*, Jurkat NFkB conf 24 and UPR XBP1 confirm 127*.
Screening Cc1ccc2nc(-c3ccc(SCC(=O)Nc4ccc5c(c4)OCCO5)nc3)[nH]c2c1 returned 697 NFkB inh -8, CHOP UPR activ 5, UPR XBP1 act 1, Jurkat NFkB inh -153, CHOP inhibitor -22 and Jurkat NFkB conf -123.
CC1Cc2ccccc2N1C(=O)COC(=O)/C=C/c1ccc(F)cc1 (configuration not stated) was read as 697 NFkB inh -3, CHOP UPR activ 0, UPR XBP1 act 0 and Jurkat NFkB inh -9.
Screening Cc1cccc(C=Nc2ccc3c4c(cccc24)CC3)c1O returned 697 NFkB inh -6, CHOP UPR activ 3, UPR XBP1 act 2, Jurkat NFkB inh 0 and CHOP inhibitor -6.
FC(F)(F)c1nnc2c(Sc3ccccc3)nc3ccc(Cl)cc3n12 was read as 697 NFkB inh 67*, CHOP UPR activ 233*, UPR XBP1 act 115*, Jurkat NFkB inh 85*, CHOP inhibitor -104, Jurkat NFkB conf -17, 697 NFkB conf 14, CHOP UPR conf 152* and UPR XBP1 confirm 124*.
Screening O=C(CN1C(=O)NC2(CCCCCC2)C1=O)c1ccc2c(c1)OCCO2 returned 697 NFkB inh -266, CHOP UPR activ 3, UPR XBP1 act 0, Jurkat NFkB inh -110, CHOP inhibitor 14 and 697 NFkB conf -132.
For Cn1nc(CC(=O)Nc2ccc3c(c2)OCCO3)c2ccccc2c1=O the results were 697 NFkB inh 43*, CHOP UPR activ 6, UPR XBP1 act -3, Jurkat NFkB inh 52*, Jurkat NFkB conf 66* and 697 NFkB conf 41*.
CCCCc1ccc(-c2ccc(C)cc2O)nc1 was read as 697 NFkB inh -317, CHOP UPR activ -1, UPR XBP1 act -3, Jurkat NFkB inh -150, CHOP inhibitor 28, Jurkat NFkB conf -129 and 697 NFkB conf -253.
